Data published in ChEMBL document CHEMBL1142517, “Discovery of an orally bioavailable small molecule inhibitor of prosurvival B-cell lymphoma 2 proteins” (J Med Chem, 2008).

Tests used:
[1] = Cytotoxicity against IL3-dependent mouse FL5.12 cells overexpressing human Bcl2 assessed as cell viability after 24 hrs by MTS assay in absence of serum; format: functional, cell-based; conditions: FL5.12, 24 h
Outline: (§1)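 Mouse FL5.12 cells transfected with Bcl-XL or Bcl-2, deprived of IL-3 (no FBS or WEHI-3B conditioned medium) for 2 days. Then moved to serum-free gelatin medium (3.4 mg/mL bovine gelatin) with serially diluted compound for 24 h. Viability by MTS or CellTiter-Glo. Determinations in duplicate.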

[2] = Cytotoxicity against human NCI-H146 cells assessed as cell viability after 48 hrs in presence of 10% human serum; format: functional, cell-based; conditions: NCI-H146, 48 h
Outline: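 NCI-H146 SCLC cells maintained in RPMI 1640 with 10% FBS at 37 °C, 5% CO2. Treated for 48 h in medium with 10% human serum. Viability by CellTiter-Glo luminescence. Values from duplicate runs.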

[3] = molecular target: Apoptosis regulator Bcl-2 (Homo sapiens, UniProt P10415); experiment: Displacement of fluorescein labeled Bax peptide from Bcl2 by fluorescence polarization assay
[4] = Cytotoxicity against IL3-dependent mouse FL5.12 cells overexpressing human Bcl-XL assessed as cell viability after 24 hrs by MTS assay in absence of serum; format: functional, cell-based; conditions: FL5.12, 24 h; outline: as §1
[5] = Cmax in Sprague-Dawley rat at 5 mg/kg, po; format: ADME, organism-based; parameters: dose 5 mg/kg, route oral; conditions: in vivo
Outline: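 Rats (Sprague-Dawley) given 5 mg/kg by oral gavage in 10% DMSO/PEG-400, n = 3. Serial heparinized blood samples. Plasma drug level by LC-MS/MS after acetonitrile protein precipitation, quantified by linear regression of peak-area ratio to internal standard. Concentration–time data fitted multiexponentially.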

[6] = Ratio of AUC for Sprague-Dawley rat at 5 mg/kg, po to EC50 for human NCI-H146 cells in presence of 10% human serum; format: functional
Outline: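 The cells were treated for 48 h in medium with 10% human serum, and viability was read by CellTiter-Glo luminescence.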

[7] = Oral bioavailability in Sprague-Dawley rat at 5 mg/kg; format: ADME, organism-based; conditions: in vivo
[8] = AUC in Sprague-Dawley rat at 5 mg/kg, po; format: ADME, organism-based; parameters: dose 5 mg/kg, route oral; conditions: plasma
Outline: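 Sprague-Dawley rats, single 5 mg/kg oral dose by gavage in 10% DMSO in PEG-400, n = 3. Heparinized blood taken before dosing and at set times. Plasma proteins precipitated with acetonitrile, then LC-MS/MS against spiked plasma standards with an internal standard. AUC by linear trapezoidal rule.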

[9] = AUC in cynomolgus monkey at 2.5 mg/kg, po; format: ADME, organism-based, Macaca fascicularis; parameters: dose 2.5 mg/kg, route oral; conditions: plasma
Outline: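 Cynomolgus monkeys, single 2.5 mg/kg oral dose in 10% DMSO in PEG-400 by gastric intubation followed by 5 mL water, n = 3. Serial heparinized plasma assayed by LC-MS/MS. AUC by linear trapezoidal rule.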

[10] = Oral elimination half life in Sprague-Dawley rat; format: ADME, organism-based; conditions: in vivo, read-out: beta t1/2 (converted)
[11] = Oral elimination half life in CD1 mouse; format: ADME, organism-based; conditions: in vivo, read-out: beta t1/2 (converted)
[12] = AUC in CD1 mouse at 50 mg/kg, po; format: ADME, organism-based; parameters: dose 50 mg/kg, route oral; conditions: plasma
Outline: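 CD-1 mice, single 50 mg/kg oral gavage in 2% DMSO/5% Tween-80/20% propylene glycol/73% D5W, n = 27. Groups of three euthanized by CO2 at set times and blood taken by cardiac puncture. Plasma by LC-MS/MS. AUC by linear trapezoidal rule.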

[13] = Oral bioavailability in Sprague-Dawley rat; format: ADME, organism-based; conditions: in vivo
NCI-H1963 (Homo sapiens) = experiment: Antitumor activity against human NCI-H1963 cells xenografted C.B-17 SCID-bg mouse assessed as inhibition of tumor growth at 100 mg/kg, po daily once for 21 days; conditions: 504 h, read-out: TGI
[14] = Oral bioavailability in CD1 mouse; format: ADME, organism-based; conditions: in vivo
[15] = Oral bioavailability in cynomolgus monkey; format: ADME, organism-based, Macaca fascicularis; conditions: in vivo
[16] = AUC in Beagle dog at 2.5 mg/kg, iv or po; format: ADME, organism-based, Canis lupus familiaris; parameters: dose 2.5 mg/kg, route oral; conditions: plasma
Outline: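 Beagle dogs, single 2.5 mg/kg dose in 10% DMSO in PEG-400, n = 3 per route. Intravenous dose given as a slow cephalic-vein bolus; oral dose by gavage followed by 10 mL water. Plasma by LC-MS/MS. AUC by linear trapezoidal rule.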

[17] = Oral elimination half life in Beagle dog; format: ADME, organism-based, Canis lupus familiaris; conditions: in vivo, read-out: beta t1/2 (converted)
[18] = Oral bioavailability in Beagle dog; format: ADME, organism-based, Canis lupus familiaris; conditions: in vivo
[19] = Oral elimination half life in cynomolgus monkey; format: ADME, organism-based, Macaca fascicularis; conditions: in vivo, read-out: beta t1/2 (converted)

Chain of Apoptosis regulator Bcl-2 (P10415 whole entry): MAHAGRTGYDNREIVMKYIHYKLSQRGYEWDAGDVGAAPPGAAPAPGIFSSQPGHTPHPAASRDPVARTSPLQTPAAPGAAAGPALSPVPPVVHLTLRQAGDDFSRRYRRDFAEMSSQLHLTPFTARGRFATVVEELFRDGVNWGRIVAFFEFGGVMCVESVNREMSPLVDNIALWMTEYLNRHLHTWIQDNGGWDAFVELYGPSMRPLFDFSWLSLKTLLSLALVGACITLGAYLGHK

SMILES	EC50 [1] [nM]	EC50 [2] [nM]	Ki [3] [nM]	EC50 [4] [nM]	Ratio [6]	AUC [8] [µM·h]	further results
CN(C)CC[C@H](CSc1ccccc1)Nc1ccc(S(=O)(=O)NC(=O)c2ccc(N3CCN(CC4=C(c5ccc(Cl)cc5)CCC4)CC3)cc2)cc1[N+](=O)[O-]	51	691	< 1	143			
O=C(NS(=O)(=O)c1ccc(N[C@H](CCN2CCOCC2)CSc2ccccc2)c([N+](=O)[O-])c1)c1ccc(N2CCN(Cc3ccccc3-c3ccc(Cl)cc3)CC2)cc1		610	< 1		1.9	1.16	Cmax [5]: 200 nM; bioavailability [7]: 16%
CN(C)CC[C@H](CSc1ccccc1)Nc1ccc(S(=O)(=O)NC(=O)c2ccc(N3CCN(CC4=C(c5ccc(Cl)cc5)CCCC4)CC3)cc2)cc1[N+](=O)[O-]	11	25.7	< 1	29	25.3	0.65	
CC1(C)CCC(c2ccc(Cl)cc2)=C(CN2CCN(c3ccc(C(=O)NS(=O)(=O)c4ccc(N[C@H](CCN5CCOCC5)CSc5ccccc5)c(S(=O)(=O)C(F)(F)F)c4)cc3)CC2)C1 [NAVITOCLAX]	5.9	86.7		4.2		6.26	AUC [9]: 6.61 µM·h; half-life [10]: 4 h; half-life [11]: 4 h; AUC [12]: 56.7 µM·h; bioavailability [13]: 20%; inhibition in vivo at 100 mg/kg (NCI-H1963 (Homo sapiens)): 100%; bioavailability [14]: 20%; bioavailability [15]: 20%; bioavailability [7]: 20%; AUC [16]: 27.8 µM·h; half-life [17]: 4 h; bioavailability [18]: 20%; half-life [19]: 4 h
CN(C)CC[C@H](CSc1ccccc1)Nc1ccc(S(=O)(=O)NC(=O)c2ccc(N3CCN(Cc4ccccc4-c4ccc(Cl)cc4)CC3)cc2)cc1S(C)(=O)=O	170	3490	< 1	415			
CN(C)CC[C@H](CSc1ccccc1)Nc1ccc(S(=O)(=O)NC(=O)c2ccc(N3CCN(Cc4ccccc4-c4ccc(Cl)cc4)CC3)cc2)cc1OC(F)(F)F	230	5080	< 1	805			
CN(C)CC[C@H](CSc1ccccc1)Nc1ccc(S(=O)(=O)NC(=O)c2ccc(N3CCN(Cc4ccccc4-c4ccc(Cl)cc4)CC3)cc2)cc1C#N	49	1930	< 1	225	1.1	2.19	
Cc1cc(S(=O)(=O)NC(=O)c2ccc(N3CCN(Cc4ccccc4-c4ccc(Cl)cc4)CC3)cc2)ccc1N[C@H](CCN(C)C)CSc1ccccc1	673	28800	< 1				
CN(C)CC[C@H](CSc1ccccc1)Nc1ccc(S(=O)(=O)NC(=O)c2ccc(N3CCN(CC4=C(c5ccc(Cl)cc5)CCC(C)(C)C4)CC3)cc2)cc1[N+](=O)[O-]	0.6	98	< 1	0.9			
O=C(NS(=O)(=O)c1ccc(N[C@H](CCN2CCOCC2)CSc2ccccc2)c(S(=O)(=O)C(F)(F)F)c1)c1ccc(N2CCN(CC3=C(c4ccc(Cl)cc4)CCCC3)CC2)cc1	1.1	58.9	< 1	0.7	65.7	3.87	AUC [9]: 1.9 µM·h; AUC [12]: 25.2 µM·h; AUC [16]: 3.8 µM·h
CN(C)CC[C@H](CSc1ccccc1)Nc1ccc(S(=O)(=O)NC(=O)c2ccc(N3CCN(C/C4=C(\c5ccc(Cl)cc5)CCCCCC4)CC3)cc2)cc1[N+](=O)[O-]	39	200	< 1	21			
CN(C)CC[C@H](CSc1ccccc1)Nc1ccc(S(=O)(=O)NC(=O)c2ccc(N3CCN(CC4=C(c5ccc(Cl)cc5)CCOC4)CC3)cc2)cc1[N+](=O)[O-]	33	266	2.4	55			
CN(C)CC[C@H](CSc1ccccc1)Nc1ccc(S(=O)(=O)NC(=O)c2ccc(N3CCN(Cc4ccccc4-c4ccc(Cl)cc4)CC3)cc2)cc1	2700	78700	< 1	15000			
CN(C)CC[C@H](CSc1ccccc1)Nc1ccc(S(=O)(=O)NC(=O)c2ccc(N3CCN(CC4=C(c5ccc(Cl)cc5)CCCCC4)CC3)cc2)cc1[N+](=O)[O-]	< 1	51.9	< 1	5			
CN(C)CC[C@H](CSc1ccccc1)Nc1ccc(S(=O)(=O)NC(=O)c2ccc(N3CCN(Cc4ccccc4-c4ccc(Cl)cc4)CC3)cc2)cc1C(F)(F)F	42	2460	< 1	122	1.8	4.41	Cmax [5]: 370 nM; bioavailability [7]: 24%
CN(C)CC[C@H](CSc1ccccc1)Nc1ccc(S(=O)(=O)NC(=O)c2ccc(N3CCN(Cc4ccccc4-c4ccc(Cl)cc4)CC3)cc2)cc1[N+](=O)[O-] [ABT 737]	7.7	87		30		0.28	bioavailability [7]: 6%
CN(C)CC[C@H](CSc1ccccc1)Nc1ccc(S(=O)(=O)NC(=O)c2ccc(N3CCN(Cc4ccccc4-c4ccc(Cl)cc4)CC3)cc2)cc1S(=O)(=O)C(F)(F)F	4.7	39.4	< 1	12	21	0.83	
CN(C)CC[C@H](CSc1ccccc1)Nc1ccc(S(=O)(=O)NC(=O)c2ccc(N3CCN(Cc4ccccc4-c4ccc(Cl)cc4)CC3)cc2)cc1C(=O)C(F)(F)F	55	2010	< 1	329	0.62	1.25	
O=C(NS(=O)(=O)c1ccc(NCCSc2ccccc2)c([N+](=O)[O-])c1)c1ccc(N2CCN(Cc3ccccc3-c3ccc(Cl)cc3)CC2)cc1		33000	< 1		0.32	10.4	Cmax [5]: 1150 nM; bioavailability [7]: 28%
